As a reminder, the EC50 is the concentration needed to bring the measured effect to its halfway point.

From ChEMBL document CHEMBL1938301, “Cyclohexane 1,3-diones and their inhibition of mutant SOD1-dependent protein aggregation and toxicity in PC12 cells” (Bioorg Med Chem, 2012) come the findings set out here.

Test [1] in a line: Inhibition of SOD1 G93A mutant protein aggregation-mediated cytotoxicity in rat PC12 cells expressing yellow fluorescent protein assessed as increase in cell viability. As to conditions: PC-12. The class given is cell-based.
Test [2] relates to PC-12. In words: Inhibition of SOD1 G93A mutant protein aggregation-mediated cytotoxicity in rat PC12 cells expressing yellow fluorescent protein assessed as increase in cell viability relative to radicicol. Type of test: cell-based. Set-up: concentration or dose not given beside the values. In outline:
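PC12 cells expressing G93A SOD1-YFP; MG132 proteasome inhibition induces cytotoxic mutant SOD1 aggregates. Cell survival measured as protection read-out; efficacy expressed relative to radicicol positive control.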

On to `Cc1cc(C)cc(C2CC(=O)CC(=O)C2)c1`, for which the EC50 in test [1] was 2400 nM. Also, the Efficacy in test [2] was determined as 100%.
For `O=C1CC(=O)CC(c2c(F)cccc2F)C1` the same measures were more than 32000 nM and 100%.
In the case of `O=C1CC(=O)CC(c2cc(-c3ccccc3)cc(C(F)(F)F)c2)C1`, the 50% effective concentration (EC50) in test [1] turned out to be 730 nM. For the same compound, the Efficacy in test [2] is 100%.
For `O=C1CC(=O)CC(c2cccc(OC(F)(F)F)c2)C1` the same measures were 2040 nM and 100%.
For `CC(C)c1ccc(C2CC(=O)CC(=O)C2)cc1` the same measures were 4090 nM and 100%.
For `Cc1cc(C)c(C2CC(=O)CC(=O)C2)c(C)c1` the same measures were more than 32000 nM and 100%.
In the case of `O=C1CC(=O)CC(c2ccc(-c3cccc(Cl)c3)o2)C1`, in test [1], the EC50 was determined as 2710 nM. Further, the Efficacy in test [2] was found to be 100%.
For `O=C1CC(=O)CC([C@@H]2C[C@H]2c2ccccc2)C1` the same measures were 2650 nM and 100%.
Consider `O=C1CC(=O)CC(c2ccc(Cl)cc2Cl)C1`, for which, in test [1], the half-maximal effective concentration (EC50) was determined as 4570 nM. In test [2], the Efficacy came out at 100%.
For `O=C1CC(=O)CC(c2ccc(OCCOc3ccccc3)cc2)C1` the same measures were 1560 nM and 100%.
Take `CCOc1ccc(C2CC(=O)CC(=O)C2)c(OCC)c1`: in test [1], the concentration giving a half-maximal response (EC50) is 1490 nM. For the same compound, the Efficacy in test [2] worked out at 100%.
In the case of `O=C1CC(=O)CC(c2ccc(Oc3ccc(Cl)cc3)cc2)C1`, the EC50 in test [1] is 2880 nM. In addition, the Efficacy in test [2] stood at 100%.
For `O=C1CC(=O)CC(c2cccc(Br)c2)C1` the same measures were 28700 nM and 100%.
For `Cc1cccc(C)c1C1CC(=O)CC(=O)C1` the same measures were 2700 nM and 100%.
For `O=C1CC(=O)CC(c2ccc(Oc3cccc(Cl)c3)cc2)C1` the same measures were 3600 nM and 100%.
Consider `O=C1CC(=O)CC(c2cccc(-c3cc(C(F)(F)F)cc(C(F)(F)F)c3)c2)C1`, for which, in test [1], the half-maximal effective concentration (EC50) is 2150 nM. The Efficacy in test [2] turned out to be 100%.
For `CC1(COc2ccccc2)CC(=O)CC(=O)C1` the same measures were 6280 nM and 100%.
`O=C1CC(=O)CC(c2ccc(OCCCc3ccccc3)cc2)C1`: the EC50 in test [1] amounted to 1300 nM. In addition, the Efficacy in test [2] is 100%.
For the compound `CCCCCc1ccc(C2CC(=O)CC(=O)C2)cc1`, the EC50 in test [1] stood at 2010 nM. Also, the Efficacy in test [2] came out at 100%.
Take `O=C1CC(=O)CC(Cc2ccccc2)C1`: the EC50 in test [1] is 1820 nM. The Efficacy in test [2] amounted to 100%.
Turning to `CC(c1ccccc1)C1CC(=O)CC(=O)C1` (racemic), the half-maximal effective concentration (EC50) in test [1] turned out to be 5850 nM. Moreover, the Efficacy in test [2] was 100%.
For `O=C1CC(=O)CC(c2ccc(Oc3ccc(F)cc3)cc2)C1` the same measures were 2370 nM and 100%.
Consider `Cc1cc(C)cc(CC2CC(=O)CC(=O)C2)c1`, for which the 50% effective concentration (EC50) in test [1] came out at 900 nM. Further, the Efficacy in test [2] is 100%.
On to `O=C1CC(=O)CC(c2ccc(C(F)(F)F)cc2C(F)(F)F)C1`, for which the EC50 in test [1] is 2560 nM. Also, the Efficacy in test [2] worked out at 100%.
For `CCc1ccccc1C1CC(=O)CC(=O)C1`, the EC50 in test [1] turned out to be 3160 nM. Moreover, the Efficacy in test [2] is 100%.
For `CCCc1ccc(C2CC(=O)CC(=O)C2)cc1` the same measures were 2220 nM and 100%.
For `O=C1CC(=O)CC(c2cc(Cl)cc(Cl)c2)C1` the same measures were 2350 nM and 100%.
On to `COc1cc(OC)cc(C2CC(=O)CC(=O)C2)c1`, for which, in test [1], the EC50 came to 5200 nM. The Efficacy in test [2] was determined as 100%.
For `CCCCc1ccc(C2CC(=O)CC(=O)C2)cc1` the same measures were 2710 nM and 100%.
For `O=C1CC(=O)CC(c2cc(-c3ccccc3)cc(-c3ccccc3)c2)C1` the same measures were 2530 nM and 100%.
For `O=C1CC(=O)CC(COc2cc(C(F)(F)F)cc(C(F)(F)F)c2)C1` the same measures were 700 nM and 100%.
